Assay results published in ChEMBL document CHEMBL4138126, “Synthesis, antiproliferative, anti-tubulin activity, and docking study of new 1,2,4-triazoles as potential combretastatin analogues” (Eur J Med Chem, 2017).

What was measured:
Type in all cases: functional
A549 = assay: Growth inhibition of human A549/ATCC cells assessed as cell growth at 10 uM after 48 hrs by sulforhodamine B assay; details: A549, 48 h, read-out: Activity
Summary of the method: (§1)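 NCI 60-cell-line panel screen (nine cancer types). Compounds added at single concentration 10^-5 M, cultures incubated 48 h; growth inhibition percentages reported.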

EKVX = assay: Growth inhibition of human EKVX cells assessed as cell growth at 10 uM after 48 hrs by sulforhodamine B assay; details: read-out: Activity; summary of the method: as §1
NCI-H322M = assay: Growth inhibition of human NCI-H322M cells assessed as cell growth at 10 uM after 48 hrs by sulforhodamine B assay; details: read-out: Activity; summary of the method: as §1
NCI-H460 = assay: Growth inhibition of human NCI-H460 cells assessed as cell growth at 10 uM after 48 hrs by sulforhodamine B assay; details: NCI-H460, 48 h, read-out: Activity; summary of the method: as §1
HCT-15 = assay: Growth inhibition of human HCT15 cells assessed as cell growth at 10 uM after 48 hrs by sulforhodamine B assay; details: HCT-15, 48 h, read-out: Activity; summary of the method: as §1
KM12 = assay: Growth inhibition of human KM12 cells assessed as cell growth at 10 uM after 48 hrs by sulforhodamine B assay; details: KM12, 48 h, read-out: Activity; summary of the method: as §1
SF-295 = assay: Growth inhibition of human SF295 cells assessed as cell growth at 10 uM after 48 hrs by sulforhodamine B assay; details: SF-295, 48 h, read-out: Activity; summary of the method: as §1
SF-539 = assay: Growth inhibition of human SF539 cells assessed as cell growth at 10 uM after 48 hrs by sulforhodamine B assay; details: SF-539, 48 h, read-out: Activity; summary of the method: as §1
SNB-19 = assay: Growth inhibition of human SNB19 cells assessed as cell growth at 10 uM after 48 hrs by sulforhodamine B assay; details: SNB-19, 48 h, read-out: Activity
Summary of the method: (§2)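 NCI 60-cell-line panel from nine tumour types (leukaemia, lung, colon, CNS, melanoma, ovarian, renal, prostate, breast). Each compound was added at one single concentration, and cultures were incubated for 48 h. Results are reported as percent growth inhibition.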

SNB-75 = assay: Growth inhibition of human SNB75 cells assessed as cell growth at 10 uM after 48 hrs by sulforhodamine B assay; details: SNB-75, 48 h, read-out: Activity; summary of the method: as §2
U-251 = assay: Growth inhibition of human U251 cells assessed as cell growth at 10 uM after 48 hrs by sulforhodamine B assay; details: U-251, 48 h, read-out: Activity; summary of the method: as §2
Malme-3M = assay: Growth inhibition of human MALME-3M cells assessed as cell growth at 10 uM after 48 hrs by sulforhodamine B assay; details: read-out: Activity; summary of the method: as §1
SK-MEL-2 = assay: Growth inhibition of human SK-MEL-2 cells assessed as cell growth at 10 uM after 48 hrs by sulforhodamine B assay; details: SK-MEL-2, 48 h, read-out: Activity; summary of the method: as §1
UACC-257 = assay: Growth inhibition of human UACC257 cells assessed as cell growth at 10 uM after 48 hrs by sulforhodamine B assay; details: UACC-257, 48 h, read-out: Activity; summary of the method: as §2
OVCAR-3 = assay: Growth inhibition of human OVCAR3 cells assessed as cell growth at 10 uM after 48 hrs by sulforhodamine B assay; details: OVCAR-3, 48 h, read-out: Activity; summary of the method: as §1
OVCAR-5 = assay: Growth inhibition of human OVCAR5 cells assessed as cell growth at 10 uM after 48 hrs by sulforhodamine B assay; details: OVCAR-5, 48 h, read-out: Activity; summary of the method: as §1
NCI/ADR-RES = assay: Growth inhibition of human NCI-ADR-RES cells assessed as cell growth at 10 uM after 48 hrs by sulforhodamine B assay; details: read-out: Activity; summary of the method: as §1
SK-OV-3 = assay: Growth inhibition of human SKOV3 cells assessed as cell growth at 10 uM after 48 hrs by sulforhodamine B assay; details: SK-OV-3, 48 h, read-out: Activity; summary of the method: as §1
786-0 = assay: Growth inhibition of human 786-0 cells assessed as cell growth at 10 uM after 48 hrs by sulforhodamine B assay; details: 786-0, 48 h, read-out: Activity; summary of the method: as §1
A498 = assay: Growth inhibition of human A498 cells assessed as cell growth at 10 uM after 48 hrs by sulforhodamine B assay; details: A498, 48 h, read-out: Activity; summary of the method: as §1
CAKI-1 = assay: Growth inhibition of human CAKI-1 cells assessed as cell growth at 10 uM after 48 hrs by sulforhodamine B assay; details: CAKI-1, 48 h, read-out: Activity; summary of the method: as §1
TK-10 = assay: Growth inhibition of human TK10 cells assessed as cell growth at 10 uM after 48 hrs by sulforhodamine B assay; details: TK-10, 48 h, read-out: Activity; summary of the method: as §2
UO-31 = assay: Growth inhibition of human UO31 cells assessed as cell growth at 10 uM after 48 hrs by sulforhodamine B assay; details: UO-31, 48 h, read-out: Activity; summary of the method: as §2
PC-3 = assay: Growth inhibition of human PC3 cells assessed as cell growth at 10 uM after 48 hrs by sulforhodamine B assay; details: PC-3, 48 h, read-out: Activity; summary of the method: as §1
T47D = assay: Growth inhibition of human T47D cells assessed as cell growth at 10 uM after 48 hrs by sulforhodamine B assay; details: read-out: Activity; summary of the method: as §2

Structure (SMILES): CCOc1ccc(-n2nc(C(=O)Nc3ccc(F)c(F)c3)nc2-c2cc(OC)c(OC)c(OC)c2)cc1
- growth at 10 µM (A549): 62%
- growth at 10 µM (EKVX): 76.5%
- growth at 10 µM (NCI-H322M): 73%
- growth at 10 µM (NCI-H460): 77.9%
- growth at 10 µM (HCT-15): 63.8%
- growth at 10 µM (KM12): 56.7%
- growth at 10 µM (SF-295): 60.5%
- growth at 10 µM (SF-539): 96.6%
- growth at 10 µM (SNB-19): 86.8%
- growth at 10 µM (SNB-75): 74.4%
- growth at 10 µM (U-251): 70.3%
- growth at 10 µM (Malme-3M): 86.7%
- growth at 10 µM (SK-MEL-2): 78.4%
- growth at 10 µM (UACC-257): 89.4%
- growth at 10 µM (OVCAR-3): 61%
- growth at 10 µM (OVCAR-5): 101%
- growth at 10 µM (NCI/ADR-RES): 67.5%
- growth at 10 µM (SK-OV-3): 85.2%
- growth at 10 µM (786-0): 85%
- growth at 10 µM (A498): 68.9%
- growth at 10 µM (CAKI-1): 68.5%
- growth at 10 µM (TK-10): 87.4%
- growth at 10 µM (UO-31): 42.6%
- growth at 10 µM (PC-3): 47.1%
- growth at 10 µM (T47D): 41.7%

Structure (SMILES): CCOc1ccc(-n2nc(C(=O)Nc3cc(F)cc(F)c3)nc2-c2cc(OC)c(OC)c(OC)c2)cc1
- growth at 10 µM (A549): 73.8%
- growth at 10 µM (EKVX): 85.8%
- growth at 10 µM (NCI-H322M): 85.3%
- growth at 10 µM (NCI-H460): 94.7%
- growth at 10 µM (HCT-15): 77.9%
- growth at 10 µM (KM12): 85.9%
- growth at 10 µM (SF-295): 84.6%
- growth at 10 µM (SF-539): 82.4%
- growth at 10 µM (SNB-19): 73.3%
- growth at 10 µM (SNB-75): 58%
- growth at 10 µM (U-251): 82%
- growth at 10 µM (Malme-3M): 97.5%
- growth at 10 µM (SK-MEL-2): 92.9%
- growth at 10 µM (UACC-257): 90.4%
- growth at 10 µM (OVCAR-3): 93.6%
- growth at 10 µM (OVCAR-5): 98.8%
- growth at 10 µM (NCI/ADR-RES): 81.7%
- growth at 10 µM (SK-OV-3): 93%
- growth at 10 µM (786-0): 82.1%
- growth at 10 µM (A498): 56%
- growth at 10 µM (CAKI-1): 68.8%
- growth at 10 µM (TK-10): 96.9%
- growth at 10 µM (UO-31): 53.5%
- growth at 10 µM (PC-3): 69.9%
- growth at 10 µM (T47D): 55.9%

Structure (SMILES): CCOc1ccc(-n2nc(C(=O)Nc3ccc(OC)c(O)c3)nc2-c2cc(OC)c(OC)c(OC)c2)cc1
- growth at 10 µM (A549): 94%
- growth at 10 µM (EKVX): 95.7%
- growth at 10 µM (NCI-H322M): 84.7%
- growth at 10 µM (NCI-H460): 97.6%
- growth at 10 µM (HCT-15): 97.2%
- growth at 10 µM (KM12): 92.8%
- growth at 10 µM (SF-295): 108%
- growth at 10 µM (SF-539): 96.2%
- growth at 10 µM (SNB-19): 91.8%
- growth at 10 µM (SNB-75): 71.2%
- growth at 10 µM (U-251): 93.2%
- growth at 10 µM (Malme-3M): 114%
- growth at 10 µM (SK-MEL-2): 96%
- growth at 10 µM (UACC-257): 90.8%
- growth at 10 µM (OVCAR-3): 97.8%
- growth at 10 µM (OVCAR-5): 102%
- growth at 10 µM (NCI/ADR-RES): 86.4%
- growth at 10 µM (SK-OV-3): 112%
- growth at 10 µM (786-0): 94.5%
- growth at 10 µM (A498): 111%
- growth at 10 µM (CAKI-1): 86.1%
- growth at 10 µM (TK-10): 107%
- growth at 10 µM (UO-31): 56%
- growth at 10 µM (PC-3): 72%
- growth at 10 µM (T47D): 88.8%

Structure (SMILES): CCOc1ccc(-n2nc(C(=O)Nc3cc(OC)c(OC)c(OC)c3)nc2-c2cc(OC)c(OC)c(OC)c2)cc1
- growth at 10 µM (A549): 86.9%
- growth at 10 µM (EKVX): 96.1%
- growth at 10 µM (NCI-H322M): 89.2%
- growth at 10 µM (NCI-H460): 92.1%
- growth at 10 µM (HCT-15): 82.1%
- growth at 10 µM (KM12): 81.8%
- growth at 10 µM (SF-295): 95.9%
- growth at 10 µM (SF-539): 87.8%
- growth at 10 µM (SNB-19): 82.1%
- growth at 10 µM (SNB-75): 65.6%
- growth at 10 µM (U-251): 85.1%
- growth at 10 µM (Malme-3M): 85.2%
- growth at 10 µM (SK-MEL-2): 85.6%
- growth at 10 µM (UACC-257): 93.1%
- growth at 10 µM (OVCAR-3): 86.9%
- growth at 10 µM (OVCAR-5): 102%
- growth at 10 µM (NCI/ADR-RES): 85.8%
- growth at 10 µM (SK-OV-3): 99.7%
- growth at 10 µM (786-0): 77.1%
- growth at 10 µM (A498): 67.3%
- growth at 10 µM (CAKI-1): 77.4%
- growth at 10 µM (TK-10): 104%
- growth at 10 µM (UO-31): 52.6%
- growth at 10 µM (PC-3): 70.2%
- growth at 10 µM (T47D): 51.4%
